Experimental findings from ChEMBL document CHEMBL1126783, “Design of potent, cyclic peptide bradykinin receptor antagonists from conformationally constrained linear peptides” (J Med Chem, 1993) are described below.

Structures are written as SMILES. pKi: −log10 of the molar value. Where a SMILES comes first, the peptide text is derived from it. Bridges are numbered along the chain shown (N, C = ends). [ ]: non-standard residue; d: D form. Oic = O=C(O)[C@@H]1C[C@@H]2CCCC[C@@H]2N1; Hyp = O=C(O)[C@@H]1C[C@@H](O)CN1; dTic = O=C(O)[C@H]1Cc2ccccc2CN1

The target in assay [1] is T1, B2 bradykinin receptor (Cavia porcellus, UniProt O70526).
T1 sequence (O70526 whole entry): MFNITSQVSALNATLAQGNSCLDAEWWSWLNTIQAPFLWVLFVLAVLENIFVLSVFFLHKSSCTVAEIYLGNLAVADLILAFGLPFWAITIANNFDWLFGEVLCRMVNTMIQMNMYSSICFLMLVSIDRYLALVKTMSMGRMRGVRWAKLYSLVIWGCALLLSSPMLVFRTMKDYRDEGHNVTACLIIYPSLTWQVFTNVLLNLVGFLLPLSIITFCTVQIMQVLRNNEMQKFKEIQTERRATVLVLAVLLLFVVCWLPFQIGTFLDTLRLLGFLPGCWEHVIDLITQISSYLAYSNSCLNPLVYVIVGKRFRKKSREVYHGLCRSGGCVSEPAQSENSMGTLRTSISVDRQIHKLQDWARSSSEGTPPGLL
The assay is described as follows: Binding affinity against [3H]bradykinin binding to bradykinin receptor B2 in guinea pig ileal membrane. It is filed as cell membranes. The procedure, abridged:
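Competition binding against [³H]bradykinin on guinea pig ileal membrane preparations, with affinity given as Ki following a previously described method. The ileum expresses only B2 receptors.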

Assay [2] has as its target T1, B2 bradykinin receptor. The assay is described as follows: Antagonism against bradykinin receptor B2 in guinea pig ileal tissue. It is filed as functional. The conditions noted are these: read-out: pA2 (converted). The method in brief: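 Functional antagonism recorded as pA2 in isolated guinea pig ileal tissue, a preparation that expresses only B2 receptors. The procedure follows conventional, previously reported methods.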

As usually defined, the pKi is −log10 of the Ki, conventionally taken in molar units. Lower therefore signals a large Ki.

On B2 bradykinin receptor [1], `CN(CC(=O)N[C@@H](Cc1ccccc1)C(=O)N[C@@H](CO)C(=O)N1Cc2ccccc2C[C@@H]1C(=O)N1C2CCCCC2C[C@H]1C(=O)N[C@@H](CCCN=C(N)N)C(=O)O)C(=O)[C@@H]1C[C@H](O)CN1C(=O)[C@@H]1CCCN1C(=O)[C@H](CCCN=C(N)N)NC(=O)[C@H](N)CCCN=C(N)N` (some centres not stated) showed a pKi of 7.51.
Compound `CN(C(=O)CNC(=O)[C@@H]1C[C@H](O)CN1C(=O)[C@@H]1CCCN1C(=O)[C@H](CCCN=C(N)N)NC(=O)[C@H](N)CCCN=C(N)N)[C@@H](Cc1ccccc1)C(=O)N[C@@H](CO)C(=O)N1Cc2ccccc2C[C@@H]1C(=O)N1C2CCCCC2C[C@H]1C(=O)N[C@@H](CCCN=C(N)N)C(=O)O` (some centres not stated) had a pKi on B2 bradykinin receptor [1] of 7.58. In addition, the Kb at B2 bradykinin receptor [2] is 2510 nM.
On to `N=C(N)NCCC[C@@H](N)C(=O)N[C@@H](CCCNC(=N)N)C(=O)N[C@H]1CSSC[C@@H](C(=O)N[C@@H](CO)C(=O)N2Cc3ccccc3C[C@@H]2C(=O)N2[C@H](C(=O)N[C@@H](CCCNC(=N)N)C(=O)O)C[C@@H]3CCCC[C@@H]32)NC(=O)CNC(=O)[C@@H]2CCCN2C1=O` (H-[dR]RCPGCS[dTic][Oic]R-OH; disulfide 3-6), for which the Kb at B2 bradykinin receptor [2] was 240 nM.
For `CN(CC(=O)N(C)[C@@H](Cc1ccccc1)C(=O)N[C@@H](CO)C(=O)N1Cc2ccccc2C[C@@H]1C(=O)N1C2CCCCC2C[C@H]1C(=O)N[C@@H](CCCN=C(N)N)C(=O)O)C(=O)[C@@H]1C[C@H](O)CN1C(=O)[C@@H]1CCCN1C(=O)[C@H](CCCN=C(N)N)NC(=O)[C@H](N)CCCN=C(N)N` (some centres not stated), the pKi on B2 bradykinin receptor [1] is 5.77.
For `CC(NC(=O)[C@@H]1C[C@H](O)CN1C(=O)[C@@H]1CCCN1C(=O)[C@H](CCCN=C(N)N)NC(=O)[C@H](N)CCCN=C(N)N)C(=O)N[C@@H](Cc1ccccc1)C(=O)N[C@@H](CO)C(=O)N1Cc2ccccc2C[C@@H]1C(=O)N1C2CCCCC2C[C@H]1C(=O)N[C@@H](CCCN=C(N)N)C(=O)O` (some centres not stated), on B2 bradykinin receptor [1], the pKi is 7.08.
Regarding `C[C@@](Cc1ccccc1)(NC(=O)CNC(=O)[C@@H]1C[C@H](O)CN1C(=O)[C@@H]1CCCN1C(=O)[C@H](CCCN=C(N)N)NC(=O)[C@H](N)CCCN=C(N)N)C(=O)N[C@@H](CO)C(=O)N1Cc2ccccc2C[C@@H]1C(=O)N1C2CCCCC2C[C@H]1C(=O)N[C@@H](CCCN=C(N)N)C(=O)O` (some centres not stated), the pKi at B2 bradykinin receptor [1] is 9.27. The Kb at B2 bradykinin receptor [2] is 12.6 nM.
For `CC(NC(=O)[C@@H]1C[C@H](O)CN1C(=O)[C@@H]1CCCN1C(=O)[C@H](CCCN=C(N)N)NC(=O)[C@H](N)CCCN=C(N)N)C(=O)N[C@@](C)(Cc1ccccc1)C(=O)N[C@@H](CO)C(=O)N1Cc2ccccc2C[C@@H]1C(=O)N1C2CCCCC2C[C@H]1C(=O)N[C@@H](CCCN=C(N)N)C(=O)O` (some centres not stated), the pKi on B2 bradykinin receptor [1] is 5.52.
Turning to `NC(N)=NCCC[C@@H](N)C(=O)N[C@@H](CCCN=C(N)N)C(=O)N[C@H]1CSSC[C@@H](C(=O)N2Cc3ccccc3C[C@@H]2C(=O)N2[C@H](C(=O)N[C@@H](CCCN=C(N)N)C(=O)O)C[C@@H]3CCCC[C@@H]32)NC(=O)[C@H](Cc2ccccc2)NC(=O)CNC(=O)[C@@H]2CCCN2C1=O` (H-[dR]RCPGFC[dTic][Oic]R-OH; disulfide 3-7), at B2 bradykinin receptor [2], the Kb is 501 nM.
`NC(N)=NCCC[C@@H](N)C(=O)N[C@@H](CCCN=C(N)N)C(=O)N1CCC[C@H]1C(=O)N1C[C@H](O)C[C@H]1C(=O)NCC(=O)N[C@@H](Cc1ccccc1)C(=O)N[C@@H](CO)C(=O)N1Cc2ccccc2C[C@@H]1C(=O)N1[C@H](C(=O)N[C@@H](CCCN=C(N)N)C(=O)O)C[C@@H]2CCCC[C@@H]21` (H-[dR]RP[Hyp]GFS[dTic][Oic]R-OH) showed a pKi on B2 bradykinin receptor [1] of 10.10. Besides, the Kb at B2 bradykinin receptor [2] was 1.51 nM.
